ChEMBL document CHEMBL3351585, “Design, synthesis and biological evaluation of novel peptides with anti-cancer and drug resistance-reversing activities” (Eur J Med Chem, 2015)
pIC50: −log10 of the molar value. Active and inactive are the calls of the source. No cut-off for these calls is given here.

Columns and labels:
[1] = Cytotoxicity against human GES-1 cells after 48 hrs by MTT assay; assay type: cell-based; settings: GES1, 48 h
Method in brief: (§1)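 Cells grown in RPMI1640 with 10% heat-inactivated FBS and 1% penicillin-streptomycin at 37 °C, 5% CO2. Log-phase cells were seeded at 5 × 10^3/well 24 h before treatment, exposed to a range of peptide concentrations for 48 h, then given MTT for 4 h. Formazan was dissolved in DMSO and A490 read. Survival was computed relative to untreated wells, and IC50 taken from the survival curve.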

MCF7 [2] = assay: Anticancer activity against human MCF7 cells after 48 hrs by MTT assay; assay type: functional, cell-based; settings: MCF7, 48 h; method in brief: as §1
[3] = Anticancer activity against human K562/ADR cells after 48 hrs by MTT assay; assay type: functional, cell-based; method in brief: as §1
[4] = Anticancer activity against human MCF7/ADR cells after 48 hrs by MTT assay; assay type: functional, cell-based; settings: NCI/ADR-RES; method in brief: as §1
K562 = assay: Anticancer activity against human K562 cells after 48 hrs by MTT assay; assay type: functional, cell-based; settings: K562, 48 h; method in brief: as §1
[5] = Toxicity in rabbit erythrocytes assessed as induction of hemolysis at 160 uM incubated for 1 hr by microplate reader assay; assay type: cell-based, Oryctolagus cuniculus; settings: erythrocyte
Method in brief: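 Rabbit red blood cells in PBS were mixed 1:1 by volume with peptide solution and incubated 1 h at 37 °C, then spun at 1000 g for 5 min. Hemoglobin in the supernatant was read at 540 nm. PBS defined 0% hemolysis and 0.1% Triton X-100 defined 100%.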

[6] = Retention time of the compound by UPLC method; assay type: physicochemical
NCI/ADR-RES = assay: Potentiation of adriamycin-induced cytotoxicity against human MCF7/ADR cells at 0.5 uM after 48 hrs by MTT assay; assay type: functional, cell-based
Method in brief: (§2)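 ADM-resistant MCF-7/ADM or K562/ADM cells, grown in RPMI1640 with 10% FBS at 37 °C and 5% CO2, were seeded at 1 × 10^4 per well and held 24 h. Fixed peptide was added, followed by graded ADM concentrations, for 48 h. MTT was then given for 4 h at 37 °C, formazan dissolved in DMSO and absorbance read at 570 nm. Verapamil served as positive control.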

MCF7 [7] = assay: Antimigratory activity in human MCF7 cells assessed as inhibition of cell migration at 0.5 uM incubated for 48 hrs by wound healing assay; assay type: functional, cell-based
Method in brief: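 MCF-7 cells were seeded at 2 × 10^5/well and grown 24 h to 90% confluence. A cell-free gap was scratched, and cells migrated in serum-free medium with peptide for 48 h. Wound closure was photographed at 0 h and 48 h.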

[8] = Increase in adriamycin uptake in human MCF7/ADR cells at 0.5 uM after 2.5 hrs by fluorescence spectrophotometry; assay type: ADME, cell-based; settings: nci/adr-res
Method in brief: (§3)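 2 × 10^5 MCF-7/ADM or K562/ADM cells were co-incubated 2.5 h with ADM plus peptide, or with verapamil as comparator. After washing in cold PBS, cells were lysed in 0.75 M HCl/0.2% Triton X-100 in isopropanol. Lysate ADM fluorescence was measured by spectrofluorometry at ex 460/em 610 nm.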

MCF7 [9] = assay: Induction of cell membrane alteration in human MCF7 cells at 5 uM incubated for 30 mins by acridine orange/ethidium bromide double staining method; assay type: functional, cell-based
Method in brief: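 MCF-7 cells were plated at 1 × 10^5/well and grown 24 h, then given peptide for 30 min. Cells were washed twice with PBS and stained 10 min in the dark with cold PBS containing acridine orange and ethidium bromide. Excess dye was washed off, then cells were imaged by fluorescence microscopy. Red EB staining marks membrane-compromised cells.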

[10] = Increase in adriamycin uptake in human K562/ADR cells at 0.5 uM after 2.5 hrs by fluorescence microscopy; assay type: ADME, cell-based
Method in brief: (§4)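 2 × 10^5 MCF-7/ADM or K562/ADM cells were co-incubated 2.5 h with ADM plus peptide, or with verapamil as comparator. Cells were washed with cold PBS and ADM fluorescence was imaged by fluorescence microscopy.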

[11] = Increase in adriamycin uptake in human K562/ADR cells at 0.5 uM after 2.5 hrs by fluorescence spectrophotometry; assay type: ADME, cell-based; method in brief: as §3
MCF7 [12] = assay: Induction of mitochondrial membrane potential depolarization in human MCF7 cells at 5 uM incubated for 2 hrs by JC1 staining; assay type: functional, cell-based
Method in brief: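 MCF-7 cells plated at 1 × 10^5 per well, grown 24 h, then exposed to peptide for 2 h. Mitochondrial membrane potential was assessed with a JC-1 mitochondrial membrane potential kit. Green (monomer) and red (J-aggregate) fluorescence were imaged, with merged orange taken as normal potential.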

MCF7 [13] = assay: Antimigratory activity in human MCF7 cells assessed as inhibition of cell migration at 0.5 uM incubated for 48 hrs by transwell migration assay; assay type: functional, cell-based
Method in brief: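 Transwell chambers with a porous membrane separating upper and lower compartments. 4 × 10^4 MCF-7 cells were placed in the upper chamber in peptide-containing medium and incubated 48 h. Cells that reached the lower membrane surface were counted.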

K562/Adr = assay: Potentiation of adriamycin-induced cytotoxicity against human K562/ADR cells at 0.5 uM after 48 hrs by MTT assay; assay type: functional, cell-based; method in brief: as §2
[14] = Drug uptake in cytosol of human MCF7 cells at 5 uM incubated for 5 mins or 30 mins by fluorescein isothiocyanate labeling based fluorescence microscopy; assay type: ADME, cell-based
Method in brief: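 MCF-7 cells were plated at 1 × 10^5/well and grown 24 h, then exposed to FITC-labeled peptides for 5 min or 30 min. Cells were washed three times with cold PBS, and intracellular fluorescence was imaged by fluorescence microscopy.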

MCF7 [15] = assay: Induction of cell membrane morphology changes in human MCF7 cells at 5 uM incubated for 30 mins by scanning electron microscopy; assay type: functional, cell-based
Method in brief: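 MCF-7 cells were grown 24 h on coverslips at 1 × 10^5/well and exposed to peptide for 30 min. Cells were gently PBS-washed, fixed in 2.5% glutaraldehyde, and examined by scanning electron microscopy.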

[16] = Increase in adriamycin uptake in human MCF7/ADR cells at 0.5 uM after 2.5 hrs by fluorescence microscopy; assay type: ADME, cell-based; settings: nci/adr-res; method in brief: as §4
MCF7 [17] = assay: Induction of cytochrome c release in cytoplasm of human MCF7 cells at 5 uM incubated for 2 hrs by ELISA method (reference value: 44.1 +/- 2.7 ng); assay type: functional
MCF7 [18] = assay: Induction of cytochrome c release in mitochondria of human MCF7 cells at 5 uM incubated for 2 hrs by ELISA method (reference value: 347.8 +/- 14.5 ng); assay type: functional
MCF7 [19] = assay: Induction of cytochrome c release in human MCF7 cells at 5 uM incubated for 2 hrs by ELISA method (reference value: 364.2 +/- 20.5 ng); assay type: functional
MCF7 [20] = assay: Induction of cytochrome c release in extracellular region of human MCF7 cells at 5 uM incubated for 2 hrs by ELISA method (reference value: 15.7 +/- 0.77 ng); assay type: functional

`COc1cccc2c1C(=O)c1c(O)c3c(c(O)c1C2=O)C[C@@](O)(C(=O)CO)C[C@@H]3O[C@H]1C[C@H](N)[C@H](O)[C@H](C)O1` [DOXORUBICIN] gave a pIC50 [1] of 6.28, a pIC50 (MCF7 [2]) of 6.44 and a pIC50 [3] of 4.17. It also gave a pIC50 [4] of 4.28 and a pIC50 (K562) of 6.35.
With H-VKRFKKFFRKLKKQV-NH2 the pIC50 [1] was 3.99, the Activity [5] was “Non-toxic” and the pIC50 (MCF7 [2]) was 4.84. The pIC50 (K562) was 4.79 and the Retention_time [6] was 3.31 min.
In the case of H-VKRFKKFFRKLKKGV-NH2, the pIC50 [1] was 3.97, the Activity [5] was “Non-toxic” and the pIC50 (MCF7 [2]) was 4.80. For the same compound, the pIC50 (K562) was 4.83 and the Retention_time [6] was 3.25 min.
For H-VKRFKKFFRKLKKLV-NH2, the Activity (NCI/ADR-RES) was “Active”, the inhibition (MCF7 [7]) was “Active” and the Activity [8] was “Active”. The Activity (MCF7 [9]) was “Active”, the pIC50 [1] was 4.11 and the Activity [5] was “Non-toxic”. For the same compound, the Activity [10] was “Active”, the Activity [11] was “Active” and the pIC50 (MCF7 [2]) was 5.44. For the same compound, the Activity (MCF7 [12]) was “Active”, the inhibition (MCF7 [13]) was “Active” and the pIC50 [3] was 5.48. For the same compound, the Activity (K562/Adr) was “Active”, the pIC50 [4] was 5.36 and the Drug uptake [14] was “Active”. For the same compound, the Activity (MCF7 [15]) was “Active”, the Activity [16] was “Active” and the Activity (MCF7 [17]) was 59.9 ng. The pIC50 (K562) was 5.96, the Retention_time [6] was 3.84 min and the Activity (MCF7 [18]) was 303.8 ng. It also gave an Activity (MCF7 [19]) of 354.8 ng and an Activity (MCF7 [20]) of 14.9 ng.
With H-VKRFKKFFRKLKKTV-NH2 the pIC50 [1] was 3.96, the Activity [5] was “Non-toxic” and the pIC50 (MCF7 [2]) was 4.72. It also gave a pIC50 (K562) of 4.77 and a Retention_time [6] of 3.44 min.
In the case of H-VKRFKKFFRKLKKDV-NH2, the pIC50 [1] was 3.92, the Activity [5] was “Non-toxic” and the pIC50 (MCF7 [2]) was 4.70. The pIC50 (K562) was 4.35 and the Retention_time [6] was 3.38 min.
In the case of H-VKRFKKFFRKLKKVV-NH2, the pIC50 [1] was 4.19, the Activity [5] was “Non-toxic” and the pIC50 (MCF7 [2]) was 5.31. It also gave a pIC50 (K562) of 5.30 and a Retention_time [6] of 3.69 min.
